Experimental data taken from ChEMBL document CHEMBL1137781, “Synthesis and preclinical evaluation of novel PET probes for P-glycoprotein function and expression” (J Med Chem, 2009).

Columns and labels:
[1] = Biodistribution in Wistar rat red blood cells at 40+/-4 MBq, iv after 80 mins; assay type: ADME, organism-based, Erythrocyte; conditions: in vivo
Spleen [2] = assay: Biodistribution in Wistar rat spleen at 40+/-4 MBq, iv after 80 mins; assay type: ADME, organism-based; conditions: in vivo
Rattus norvegicus = assay: AUC in 50 mg/kg cyclosporin A pretreated Wistar rat at 27+/-2 MBq, iv; assay type: ADME, organism-based, Plasma; set-up: dose 50 mg/kg, route intravenous; conditions: in vivo
Method in brief: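 Male Wistar rats with a femoral arterial cannula placed under isoflurane. Saline or cyclosporin A (50 mg/kg, commercial solution) given via tail vein, then the [11C] tracer via penile vein. Dynamic microPET over the brain for 76 min, with 14 arterial samples to 60 min. Plasma counted in a γ counter. AUC of whole-brain or plasma SUV over 0-60 min.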

[3] = Biodistribution in 50 mg/kg cyclosporin A pretreated Wistar rat bulbus olfactorius at 27+/-2 MBq, iv after 80 mins; assay type: ADME, organism-based, Olfactory bulb; set-up: dose 50 mg/kg, route intravenous; conditions: in vivo
Method in brief: (§1)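 Male Wistar rats pretreated via tail vein with saline or cyclosporin A (50 mg/kg, commercial solution), then given the [11C] tracer via penile vein. After microPET scanning the anesthetized rats were killed. Tissues were excised and weighed, and blood was centrifuged into plasma and cells. γ counting with decay correction. Results as SUV (tissue MBq/g × body weight/injected dose).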

Hippocampus = assay: Biodistribution in 50 mg/kg cyclosporin A pretreated Wistar rat hippocampus at 27+/-2 MBq, iv after 80 mins; assay type: ADME, organism-based; set-up: dose 50 mg/kg, route intravenous; conditions: in vivo
Lung = assay: Biodistribution in Wistar rat lung at 40+/-4 MBq, iv after 80 mins; assay type: ADME, organism-based; conditions: in vivo
Method in brief: (§2)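 Male Wistar rats (12 h light/dark, chow ad libitum) were fitted with a femoral arterial cannula under isoflurane. They were pretreated via tail vein with saline, cyclosporin A (50 mg/kg), or nonradioactive tracer compound (15 mg/kg; 10 mg/mL in saline with 35% ethanol). The 11C tracer was then given via penile vein, followed by 76 min microPET. Animals were then terminated; excised tissues were weighed and gamma-counted with decay correction. Values are SUVs (tissue MBq/g × body weight g / injected MBq).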

Liver [4] = assay: Biodistribution in 50 mg/kg cyclosporin A pretreated Wistar rat liver at 27+/-2 MBq, iv after 80 mins; assay type: ADME, organism-based; set-up: dose 50 mg/kg, route intravenous; conditions: in vivo
Plasma [5] = assay: Biodistribution in Wistar rat plasma at 40+/-4 MBq, iv after 80 mins; assay type: ADME, organism-based; conditions: in vivo
Plasma [6] = assay: Biodistribution in 50 mg/kg cyclosporin A pretreated Wistar rat plasma at 27+/-2 MBq, iv after 80 mins; assay type: ADME, organism-based; set-up: dose 50 mg/kg, route intravenous; conditions: in vivo
Striatum [7] = assay: Biodistribution in 50 mg/kg cyclosporin A pretreated Wistar rat striatum at 27+/-2 MBq, iv after 80 mins; assay type: ADME, organism-based; set-up: dose 50 mg/kg, route intravenous; conditions: in vivo
[8] = Biodistribution in 50 mg/kg cyclosporin A pretreated Wistar rat medulla at 27+/-2 MBq, iv after 80 mins; assay type: ADME, organism-based, Medulla of organ; set-up: dose 50 mg/kg, route intravenous; conditions: in vivo
Kidney = assay: Biodistribution in Wistar rat kidney at 40+/-4 MBq, iv after 80 mins; assay type: ADME, organism-based; conditions: in vivo; method in brief: as §2
[9] = Biodistribution in 50 mg/kg cyclosporin A pretreated Wistar rat red blood cells at 27+/-2 MBq, iv after 80 mins; assay type: ADME, organism-based, Erythrocyte; set-up: dose 50 mg/kg, route intravenous; conditions: in vivo
Spleen [10] = assay: Biodistribution in 50 mg/kg cyclosporin A pretreated Wistar rat spleen at 27+/-2 MBq, iv after 80 mins; assay type: ADME, organism-based; set-up: dose 50 mg/kg, route intravenous; conditions: in vivo
[11] = Biodistribution in 50 mg/kg cyclosporin A pretreated Wistar rat cingulate cortex at 27+/-2 MBq, iv after 80 mins; assay type: ADME, organism-based; set-up: dose 50 mg/kg, route intravenous; conditions: in vivo; method in brief: as §1
Striatum [12] = assay: Biodistribution in Wistar rat striatum at 40+/-4 MBq, iv after 80 mins; assay type: ADME, organism-based; conditions: in vivo
Liver [13] = assay: Biodistribution in Wistar rat liver at 40+/-4 MBq, iv after 80 mins; assay type: ADME, organism-based; conditions: in vivo; method in brief: as §2
[14] = Biodistribution in Wistar rat frontal cortex at 40+/-4 MBq, iv after 80 mins; assay type: ADME, organism-based; conditions: in vivo; method in brief: as §2
Pons = assay: Biodistribution in 50 mg/kg cyclosporin A pretreated Wistar rat pons at 27+/-2 MBq, iv after 80 mins; assay type: ADME, organism-based; set-up: dose 50 mg/kg, route intravenous; conditions: in vivo
Colon = assay: Biodistribution in 50 mg/kg cyclosporin A pretreated Wistar rat colon at 27+/-2 MBq, iv after 80 mins; assay type: ADME, organism-based; set-up: dose 50 mg/kg, route intravenous; conditions: in vivo; method in brief: as §1
Plasma [15] = assay: Biodistribution in Wistar rat plasma at 40+/-4 MBq, iv after 60 mins; assay type: ADME, organism-based; conditions: in vivo, 1 h
Bone [16] = assay: Biodistribution in 50 mg/kg cyclosporin A pretreated Wistar rat bone at 27+/-2 MBq, iv after 80 mins; assay type: ADME, organism-based, Bone element; set-up: dose 50 mg/kg, route intravenous; conditions: in vivo; method in brief: as §1
[17] = Biodistribution in 50 mg/kg cyclosporin A pretreated Wistar rat entorhinal cortex at 27+/-2 MBq, iv after 80 mins; assay type: ADME, organism-based; set-up: dose 50 mg/kg, route intravenous; conditions: in vivo; method in brief: as §1
[18] = Biodistribution in Wistar rat entorhinal cortex at 40+/-4 MBq, iv after 80 mins; assay type: ADME, organism-based; conditions: in vivo; method in brief: as §2
Heart [19] = assay: Biodistribution in 50 mg/kg cyclosporin A pretreated Wistar rat heart at 27+/-2 MBq, iv after 80 mins; assay type: ADME, organism-based; set-up: dose 50 mg/kg, route intravenous; conditions: in vivo
Heart [20] = assay: Biodistribution in Wistar rat heart at 40+/-4 MBq, iv after 80 mins; assay type: ADME, organism-based; conditions: in vivo; method in brief: as §2
Duodenum = assay: Biodistribution in Wistar rat duodenum at 40+/-4 MBq, iv after 80 mins; assay type: ADME, organism-based; conditions: in vivo; method in brief: as §2
Bone [21] = assay: Biodistribution in Wistar rat bone at 40+/-4 MBq, iv after 80 mins; assay type: ADME, organism-based, Bone element; conditions: in vivo

For `COc1cc2c(cc1OC)CN(CCCC1CCCc3c(O[11CH3])cccc31)CC2` (stereo not drawn), the SUV [1] was 0.18, the SUV (Spleen [2]) was 1.64 and the AUC (Rattus norvegicus) was 97%. For the same compound, the SUV [3] was 0.84, the SUV (Hippocampus) was 0.86 and the SUV (Lung) was 1.19. For the same compound, the SUV (Liver [4]) was 2.67, the SUV (Plasma [5]) was 0.29 and the SUV (Plasma [6]) was 0.32. For the same compound, the SUV (Striatum [7]) was 0.87, the SUV [8] was 1.14 and the SUV (Kidney) was 1.45. The SUV [9] was 0.16, the SUV (Spleen [10]) was 1.73 and the SUV [11] was 0.88. The SUV (Striatum [12]) was 0.31, the SUV (Liver [13]) was 3.27 and the SUV [14] was 0.36. The SUV (Pons) was 1.28, the SUV (Colon) was 1.81 and the SUV (Plasma [15]) was 0.34. The SUV (Bone [16]) was 0.26, the SUV [17] was 1.23 and the SUV [18] was 0.35. The SUV (Heart [19]) was 0.34, the SUV (Heart [20]) was 0.37 and the SUV (Duodenum) was 2.74. It also gave an SUV (Bone [21]) of 0.28.
